Here are results for 8 compounds from ChEMBL document CHEMBL5120943, “Discovery of Novel Pyrazolopyrimidines as Potent, Selective, and Orally Bioavailable Inhibitors of ALK2” (ACS Med Chem Lett, 2022).

SMILES strings stand for the structures. The source made the active and inactive calls. No cut-off for these calls is given here.

Data set [1] addresses T1, Activin receptor type-1 (Homo sapiens, UniProt Q04771).
T1 sequence (Q04771 whole entry): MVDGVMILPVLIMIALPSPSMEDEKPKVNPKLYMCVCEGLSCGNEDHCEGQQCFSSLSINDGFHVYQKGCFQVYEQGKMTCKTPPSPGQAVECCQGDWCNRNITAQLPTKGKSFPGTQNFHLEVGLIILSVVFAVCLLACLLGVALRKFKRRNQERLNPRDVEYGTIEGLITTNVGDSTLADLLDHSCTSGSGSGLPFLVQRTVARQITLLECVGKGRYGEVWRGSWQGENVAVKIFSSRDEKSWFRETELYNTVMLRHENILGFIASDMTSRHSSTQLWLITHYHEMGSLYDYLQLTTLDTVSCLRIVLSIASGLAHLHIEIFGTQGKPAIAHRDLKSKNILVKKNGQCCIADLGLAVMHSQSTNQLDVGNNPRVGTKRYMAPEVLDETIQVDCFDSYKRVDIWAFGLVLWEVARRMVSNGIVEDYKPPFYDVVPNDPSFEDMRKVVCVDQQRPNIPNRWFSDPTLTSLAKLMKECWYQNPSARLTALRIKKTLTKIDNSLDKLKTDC
Briefly: Inhibition of ALK2 in human HeLa cells assessed as reduction in BMP-7 induced SMAD1 phosphorylation incubated for 1 hr followed BMP-7 stimulation for 30 mins by HTRF assay. The data set is classed as cell-based. In short, it runs like this:
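HeLa cells were stimulated with BMP7. Inhibition of BMP7-induced SMAD1 phosphorylation was read by HTRF and an IC50 was derived.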

Data set [2] addresses T1, Activin receptor type-1. Briefly: Inhibition of human recombinant N-terminal GST tagged ALK2 (147 to end residues) expressed in baculovirus infected in Sf9 cells assessed as loss of peptide phosphorylation activity using peptide substrate in presence of ATP and measured after 3 hrs by HTRF assay. Summed up:
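HTRF activity assay measuring loss of ALK2 phosphorylation of a peptide substrate. IC50 values were determined.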

The nature of data set [3]: Cmax in Sprague-Dawley rat at 3 mg/kg, po measured upto 24 hrs post dose by LC/MS/MS analysis. The data set is classed as ADME, organism-based. Also on record: dose 3 mg/kg, time < 24 hrs, route po. The following applies: in vivo.
The nature of data set [4]: Oral bioavailability in Sprague-Dawley rat at 3 mg/kg measured upto 24 hrs post dose by LC/MS/MS analysis. The data set is classed as ADME, organism-based. To be noted: in vivo.
The nature of data set [5]: AUC infinity in Sprague-Dawley rat at 3 mg/kg, po measured upto 24 hrs post dose by LC/MS/MS analysis. The data set is classed as ADME, organism-based. Also noted: time < 24 hrs, dose 3 mg/kg, route po. The following applies: in vivo.
Data set [6] is described as follows: Metabolic stability in human liver microsomes assessed as intrinsic clearance at 1uM and measured upto 30 mins in presence of NADPH by LC/MS analysis. The data set is classed as ADME, Microsome. To be noted: read-out: CLH (converted).
A short description of data set [7]: Half life in Sprague-Dawley rat at 3 mg/kg, po or 1 mg/kg, iv measured upto 24 hrs post dose by LC/MS/MS analysis. Type of data set: ADME, organism-based. To be noted: in vivo.
In data set [8] the target is T2, Hepcidin (Homo sapiens, UniProt P81172).
T2 sequence (P81172 whole entry): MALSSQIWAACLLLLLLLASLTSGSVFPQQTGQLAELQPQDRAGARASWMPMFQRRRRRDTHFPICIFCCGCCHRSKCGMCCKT
Briefly: Inhibition of Hepcidin in human Huh-7 cells assessed as inhibition of BMP-7 induced hepcidin production incubated for 16 to 24 hrs by ELISA method. The data set is classed as cell-based. Summed up:
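Huh7 liver cells were stimulated with BMP7. Inhibition of secreted hepcidin was measured and an IC50 was derived.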

A short description of data set [9]: Volume of distribution at steady state in Sprague-Dawley rat at 3 mg/kg, po or 1 mg/kg, iv measured upto 24 hrs post dose by LC/MS/MS analysis. To be noted: in vivo. Type of data set: ADME, organism-based.
Data set [10] in a line: Protein binding in human plasma assessed as free fraction measured after 2 hrs by LC-MS/MS analysis. The data set is classed as ADME, cell-free.
Data set [11] relates to Mus musculus. The data set can be described thus: In vivo inhibition of ALK2 in C57BL/6 mouse assessed as reduction in hepcidin level in plasma at 10 mg/kg, po measured after 24 hrs post dose. The data set is classed as functional, organism-based.
Data set [12] can be described thus: Apparent permeability across apical to basolateral side in human Caco-2 cells at 50 uM incubated for 120 mins by LC/MS/MS analysis.
Data set [13] addresses Cytochrome P450 2D6 (Homo sapiens, UniProt P10635). Briefly: Inhibition of CYP2D6 (unknown origin). Type of data set: ADME.
In data set [14] the target is Cytochrome P450 3A4 (Homo sapiens, UniProt P08684). The data set can be described thus: Inhibition of CYP3A4 (unknown origin). The data set is classed as ADME.
Data set [15] deals with Cytochrome P450 2C9 (Homo sapiens, UniProt P11712). The data set can be described thus: Inhibition of CYP2C9 (unknown origin). Type of data set: ADME.
A short description of data set [16]: In vivo inhibition of ALK2 in C57BL/6 mouse assessed as reduction in hepcidin level in plasma at 10 mg/kg, po measured after 4 hrs post dose relative to control. The data set is classed as functional.
For data set [17], the target named is T3, Cytochrome P450 2B6 (Homo sapiens, UniProt P20813).
T3 sequence (P20813 whole entry): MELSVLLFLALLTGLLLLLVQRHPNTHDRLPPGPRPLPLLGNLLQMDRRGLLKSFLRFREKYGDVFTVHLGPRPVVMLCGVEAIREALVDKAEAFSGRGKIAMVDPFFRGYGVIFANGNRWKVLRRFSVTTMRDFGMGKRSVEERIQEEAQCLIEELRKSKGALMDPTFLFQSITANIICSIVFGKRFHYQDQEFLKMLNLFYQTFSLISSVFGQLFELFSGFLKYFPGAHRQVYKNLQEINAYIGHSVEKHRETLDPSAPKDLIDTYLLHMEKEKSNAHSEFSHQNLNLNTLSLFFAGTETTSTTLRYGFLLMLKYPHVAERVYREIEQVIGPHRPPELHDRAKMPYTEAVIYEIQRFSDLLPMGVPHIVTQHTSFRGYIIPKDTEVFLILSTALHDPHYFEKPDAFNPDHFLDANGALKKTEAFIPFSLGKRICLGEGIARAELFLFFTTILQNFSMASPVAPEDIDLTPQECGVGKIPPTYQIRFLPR
The data set can be described thus: Inhibition of CYP2B6 (unknown origin). Type of data set: ADME.

In data set [18] the target is hERG (KCNH2) (Homo sapiens, UniProt Q12809). Briefly: Inhibition of human ERG at 1 uM by patch clamp assay relative to control. Type of data set: toxicity. Summed up: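 hERG activity was tested by patch clamp at 1 μM and expressed as percent inhibition.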
Data set [19] in a line: AUC (0 to 24 hrs) in C57BL/6 mouse plasma at 10 mg/kg, po. Type of data set: ADME, organism-based. Also on record: time < 24 hr, dose 10 mg/kg, route po. Summed up:
(§1)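 Female C57BL/6 mice were given a single oral dose of 10 mg/kg. Compound concentrations in liver and plasma were measured, and AUC was calculated over 0–24 h.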

For data set [20], the target named is T4, Cytochrome P450 2C8 (Homo sapiens, UniProt P10632).
T4 sequence (P10632 whole entry): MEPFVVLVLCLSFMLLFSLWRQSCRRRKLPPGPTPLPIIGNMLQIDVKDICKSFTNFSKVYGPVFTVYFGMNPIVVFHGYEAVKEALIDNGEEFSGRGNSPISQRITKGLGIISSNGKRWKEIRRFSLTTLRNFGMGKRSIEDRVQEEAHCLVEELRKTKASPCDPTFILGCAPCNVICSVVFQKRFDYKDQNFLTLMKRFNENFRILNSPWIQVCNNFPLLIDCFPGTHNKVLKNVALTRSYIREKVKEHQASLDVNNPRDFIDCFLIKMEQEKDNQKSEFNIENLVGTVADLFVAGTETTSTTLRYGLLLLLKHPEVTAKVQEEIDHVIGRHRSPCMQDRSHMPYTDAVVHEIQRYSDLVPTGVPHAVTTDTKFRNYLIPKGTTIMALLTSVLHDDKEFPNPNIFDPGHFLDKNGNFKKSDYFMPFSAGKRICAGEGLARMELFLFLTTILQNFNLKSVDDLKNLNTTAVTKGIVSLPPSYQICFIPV
Briefly: Inhibition of CYP2C8 (unknown origin). Type of data set: ADME.

For data set [21], the target named is T5, Cytochrome P450 1A2 (Homo sapiens, UniProt P05177).
T5 sequence (P05177 whole entry): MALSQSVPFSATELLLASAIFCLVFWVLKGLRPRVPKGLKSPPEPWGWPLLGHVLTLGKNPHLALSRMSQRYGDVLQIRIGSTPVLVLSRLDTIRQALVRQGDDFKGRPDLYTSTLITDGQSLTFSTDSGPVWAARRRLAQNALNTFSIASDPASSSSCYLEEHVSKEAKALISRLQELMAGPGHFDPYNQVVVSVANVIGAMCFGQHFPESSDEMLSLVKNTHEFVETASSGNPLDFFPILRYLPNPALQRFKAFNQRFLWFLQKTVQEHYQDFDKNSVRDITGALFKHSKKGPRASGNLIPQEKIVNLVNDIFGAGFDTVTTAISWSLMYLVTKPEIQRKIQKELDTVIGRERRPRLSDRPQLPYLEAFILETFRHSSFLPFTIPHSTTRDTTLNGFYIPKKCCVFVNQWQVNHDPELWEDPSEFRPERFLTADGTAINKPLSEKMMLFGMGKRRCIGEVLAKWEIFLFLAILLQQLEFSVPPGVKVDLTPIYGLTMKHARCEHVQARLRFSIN
The data set can be described thus: Inhibition of CYP1A2 (unknown origin). Type of data set: ADME.

Data set [22] deals with Cytochrome P450 2C19 (Homo sapiens, UniProt P33261). The data set can be described thus: Inhibition of CYP2C19 (unknown origin). Type of data set: ADME.
Data set [23] can be described thus: AUC (0 to 24 hrs) in C57BL/6 mouse liver at 10 mg/kg, po. The data set is classed as ADME, organism-based. Also noted: time < 24 hr, dose 10 mg/kg, route po. In short, it runs like this: as §1

Sequence of hERG (KCNH2) (Q12809 whole entry): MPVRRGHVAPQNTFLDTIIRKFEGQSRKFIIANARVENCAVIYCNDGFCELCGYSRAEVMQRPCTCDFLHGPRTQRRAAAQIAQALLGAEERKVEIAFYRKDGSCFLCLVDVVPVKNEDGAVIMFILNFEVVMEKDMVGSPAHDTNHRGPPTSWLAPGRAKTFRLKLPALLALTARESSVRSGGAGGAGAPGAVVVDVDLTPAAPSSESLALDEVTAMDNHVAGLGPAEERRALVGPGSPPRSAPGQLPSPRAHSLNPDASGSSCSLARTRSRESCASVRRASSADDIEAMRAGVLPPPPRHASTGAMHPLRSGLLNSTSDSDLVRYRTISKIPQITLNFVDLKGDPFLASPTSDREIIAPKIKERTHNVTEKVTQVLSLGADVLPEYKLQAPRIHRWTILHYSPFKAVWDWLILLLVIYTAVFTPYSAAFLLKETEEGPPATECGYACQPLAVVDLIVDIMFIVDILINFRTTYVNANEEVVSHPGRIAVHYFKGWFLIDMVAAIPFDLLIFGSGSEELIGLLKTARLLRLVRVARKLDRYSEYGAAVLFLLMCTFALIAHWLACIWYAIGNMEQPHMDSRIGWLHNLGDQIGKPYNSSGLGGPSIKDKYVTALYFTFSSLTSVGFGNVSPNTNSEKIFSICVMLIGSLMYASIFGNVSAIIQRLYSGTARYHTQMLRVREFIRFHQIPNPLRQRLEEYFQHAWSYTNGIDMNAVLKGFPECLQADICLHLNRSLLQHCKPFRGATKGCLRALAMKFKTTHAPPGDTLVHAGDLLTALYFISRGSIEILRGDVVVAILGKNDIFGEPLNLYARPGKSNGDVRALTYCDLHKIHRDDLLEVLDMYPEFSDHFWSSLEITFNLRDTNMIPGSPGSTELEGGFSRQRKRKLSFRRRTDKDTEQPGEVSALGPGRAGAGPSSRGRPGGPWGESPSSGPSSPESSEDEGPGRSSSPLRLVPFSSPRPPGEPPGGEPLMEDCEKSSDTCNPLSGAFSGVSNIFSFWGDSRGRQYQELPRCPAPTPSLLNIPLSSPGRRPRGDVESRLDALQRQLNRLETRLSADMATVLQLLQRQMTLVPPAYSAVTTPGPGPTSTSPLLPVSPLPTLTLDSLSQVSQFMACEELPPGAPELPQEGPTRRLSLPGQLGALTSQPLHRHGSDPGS
Sequence of Cytochrome P450 2C9 (P11712 whole entry): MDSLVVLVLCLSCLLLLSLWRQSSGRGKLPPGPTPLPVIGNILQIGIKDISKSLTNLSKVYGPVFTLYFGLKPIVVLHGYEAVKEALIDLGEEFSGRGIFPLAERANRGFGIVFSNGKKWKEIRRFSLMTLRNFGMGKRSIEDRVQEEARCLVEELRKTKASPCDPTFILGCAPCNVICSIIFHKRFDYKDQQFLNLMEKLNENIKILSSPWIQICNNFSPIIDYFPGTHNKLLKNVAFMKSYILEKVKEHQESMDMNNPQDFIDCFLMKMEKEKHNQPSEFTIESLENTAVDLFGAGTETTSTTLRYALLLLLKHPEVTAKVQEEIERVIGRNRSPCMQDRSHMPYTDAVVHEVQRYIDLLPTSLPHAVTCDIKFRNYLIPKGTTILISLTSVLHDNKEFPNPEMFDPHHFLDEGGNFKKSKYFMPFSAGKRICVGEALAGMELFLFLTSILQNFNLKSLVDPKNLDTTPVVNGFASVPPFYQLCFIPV
Sequence of Cytochrome P450 2C19 (P33261 whole entry): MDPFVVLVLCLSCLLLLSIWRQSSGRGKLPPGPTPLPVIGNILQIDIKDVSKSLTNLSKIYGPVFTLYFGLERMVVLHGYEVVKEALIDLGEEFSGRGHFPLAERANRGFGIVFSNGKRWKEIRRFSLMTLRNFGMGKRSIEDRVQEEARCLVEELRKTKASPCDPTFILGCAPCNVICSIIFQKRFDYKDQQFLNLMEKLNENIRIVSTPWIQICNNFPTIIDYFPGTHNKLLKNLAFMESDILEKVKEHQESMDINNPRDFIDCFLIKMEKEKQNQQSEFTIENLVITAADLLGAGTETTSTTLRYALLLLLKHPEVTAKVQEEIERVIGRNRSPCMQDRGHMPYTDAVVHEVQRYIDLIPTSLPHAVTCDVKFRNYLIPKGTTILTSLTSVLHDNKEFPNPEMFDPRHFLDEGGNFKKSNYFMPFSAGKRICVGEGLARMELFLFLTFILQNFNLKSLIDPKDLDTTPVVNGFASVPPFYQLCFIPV
Sequence of Cytochrome P450 3A4 (P08684 whole entry): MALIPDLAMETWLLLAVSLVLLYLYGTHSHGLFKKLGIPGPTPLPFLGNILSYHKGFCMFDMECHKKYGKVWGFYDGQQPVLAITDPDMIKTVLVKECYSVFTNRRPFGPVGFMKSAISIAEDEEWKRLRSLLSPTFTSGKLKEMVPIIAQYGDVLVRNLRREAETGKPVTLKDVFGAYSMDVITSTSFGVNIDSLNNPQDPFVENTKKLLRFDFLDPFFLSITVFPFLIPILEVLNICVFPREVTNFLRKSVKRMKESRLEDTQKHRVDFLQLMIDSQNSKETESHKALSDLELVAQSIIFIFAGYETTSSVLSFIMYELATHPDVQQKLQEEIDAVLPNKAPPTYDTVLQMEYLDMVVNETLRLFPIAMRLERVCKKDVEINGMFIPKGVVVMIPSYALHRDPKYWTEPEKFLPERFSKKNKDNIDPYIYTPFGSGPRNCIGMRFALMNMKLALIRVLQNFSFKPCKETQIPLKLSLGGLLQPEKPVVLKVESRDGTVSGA
Sequence of Cytochrome P450 2D6 (P10635 whole entry): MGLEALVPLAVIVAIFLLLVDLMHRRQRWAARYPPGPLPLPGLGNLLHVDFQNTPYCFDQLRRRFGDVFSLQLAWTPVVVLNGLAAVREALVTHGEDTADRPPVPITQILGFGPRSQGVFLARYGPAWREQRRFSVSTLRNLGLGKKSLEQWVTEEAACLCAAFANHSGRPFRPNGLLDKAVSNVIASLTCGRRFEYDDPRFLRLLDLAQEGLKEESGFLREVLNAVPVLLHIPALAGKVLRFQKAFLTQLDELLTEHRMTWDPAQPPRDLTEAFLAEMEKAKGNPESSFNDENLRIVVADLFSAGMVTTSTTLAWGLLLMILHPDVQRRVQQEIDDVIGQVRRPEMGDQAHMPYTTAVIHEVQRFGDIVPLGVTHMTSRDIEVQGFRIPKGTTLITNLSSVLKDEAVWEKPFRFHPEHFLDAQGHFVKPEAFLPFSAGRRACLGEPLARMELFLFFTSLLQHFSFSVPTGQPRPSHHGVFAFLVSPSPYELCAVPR

In the case of `COCC(=O)N1C[C@@H](C)N(c2ncc3[nH]nc(-c4ccc(N5CCN[C@H](C)C5)nc4)c3n2)[C@@H](C)C1`, the values for the concentration for half-maximal inhibition (IC50) in [1] and in data set [2] were 0.346 µM and 0.0073 µM, respectively.

For the compound `CC(C)C(=O)N1C[C@@H](C)N(c2ncc3[nH]nc(-c4ccc(N5CCN[C@H](C)C5)nc4)c3n2)[C@@H](C)C1`, the IC50 turned out to be 0.661 µM in data set [1] and 0.008 µM in [2].

In the case of `CCOC(=O)N1C[C@@H](C)N(c2ncc3[nH]nc(-c4ccc(N5CCN[C@H](C)C5)nc4)c3n2)[C@@H](C)C1`, the IC50 was 0.212 µM in data set [1] and 0.0049 µM in [2].

Turning to `C[C@@H]1CN(c2ccc(-c3n[nH]c4cnc(N5[C@H](C)CN(C(=O)N6CCCC6)C[C@@H]5C)nc34)cn2)CCN1`, the highest level in data set [3] (Cmax) was 151 nM. In data set [4], the bioavailability came to 46%. In [5], this compound gave an AUC(0-inf) of 0.669 µM·h. Further, the CLint scaled at 1 µM in data set [6] was 18.3 mL/min/kg. This compound had a half-life in [7] of 3.8 h. The IC50 in data set [8] was found to be 0.028 µM. In data set [9], this compound displayed a Vdss of 9.2 L/kg. Also, in data set [10], the unbound share (fraction unbound) at 2 h turned out to be 0.043.

With `C[C@@H]1CN(c2ccc(-c3n[nH]c4cnc(N5CCCCC5)cc34)cn2)CCN1`, the IC50 in [2] came out at 0.077 µM.

Regarding `C[C@@H]1CN(c2ccc(-c3n[nH]c4cnc(N5[C@H](C)COC[C@@H]5C)nc34)cn2)CCN1`, the IC50 in data set [1] was 0.245 µM; in data set [2] it was 0.023 µM.

With `COC(=O)N1C[C@@H](C)N(c2ncc3[nH]nc(-c4ccc(N5CCN(C)CC5)c(F)c4)c3n2)[C@@H](C)C1`, the IC50 in data set [1] worked out at 0.119 µM; in [2], 0.0013 µM.

Turning to `COC(=O)N1C[C@@H](C)N(c2ncc3[nH]nc(-c4ccc(N5CCN(C)CC5)cc4)c3n2)[C@@H](C)C1`, the IC50 in data set [1] is 0.061 µM; in data set [2], 0.00098 µM; in [13], above 25 µM; in data set [14], above 25 µM; in [15], above 25 µM; in [17], above 25 µM. For the same compound, the IC50 in data set [20] was above 25 µM; in [21], above 25 µM; in data set [8], 0.034 µM; in [22], above 25 µM. Moreover, the concentration in data set [3] peaked (Cmax) at 434 nM. In [11], the inhibition entry is “Active”. The Papp A→B at 2 h, 50 µM in [12] turned out to be 4.5 ×10⁻⁶ cm/s. Further, in data set [4], the bioavailability amounted to 85%. In [5], the AUC(0-inf) worked out at 4.05 µM·h. Also, in data set [16], the inhibition in vivo at 10 mg/kg stood at 80%. The inhibition at 1 µM in data set [18] is below 1%. The CLint scaled at 1 µM in data set [6] was 16.7 mL/min/kg. Also, the figures for the AUC(0-t) at 24 h in data set [19] and in data set [23] were 26.2 µM·h and 376 µM·h, respectively. This compound also showed a half-life in [7] of 5.7 h. In data set [9], this compound had a Vdss of 7.6 L/kg. Also, in [10], the fraction unbound at 2 h worked out at 0.043.
